In series [1] the target is Tyrosine-protein kinase Mer (Homo sapiens, UniProt Q12866). Kind of series: Inhibition of recombinant c-Mer (unknown origin) using poly (Glu, Tyr) 4:1 as substrate incubated for 60 mins by ELISA.
The test system of another series is NCI-H460. Kind of series: Antiproliferative activity against human NCI-H460 cells after 72 hrs by SRB or MTT assay. The class given is functional, cell-based. The conditions noted are these: NCI-H460, 72 h. In a few lines:
(§1)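 Cells seeded, exposed next day to a range of concentrations for 72 h. Growth read by sulforhodamine B or MTT. IC50 from four-parameter concentration-response fit. Each concentration tested at least in triplicate, with at least 2 experiments.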
Background: Tetrazolium assays rely on reduction of a dye to a coloured formazan, in cell work by metabolically active cells.

In the next series the test system is NCI-H1299. Kind of series: Antiproliferative activity against human NCI-H1299 cells after 72 hrs by SRB or MTT assay. The class given is functional, cell-based. The conditions noted are these: NCI-H1299, 72 h. Put shortly:
as §1

The nature of series [2]: Selectivity ratio of IC50 for human U87MG cells to IC50 for human EBC1 cells. Type of series: ADME, cell-based. The conditions noted are these: u-87mg atcc.
A short description of series [3]: Selectivity ratio of IC50 for human NCI-H1299 cells to IC50 for human EBC1 cells. The class given is ADME, cell-based. Put shortly: (§2)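 Both IC50s in each ratio come from one proliferation assay. Cells were seeded and exposed the next day to a range of concentrations for 72 h, then read by SRB or MTT. IC50s were fitted by four-parameter concentration–response, with each concentration at least in triplicate and at least 2 experiments. BaF3/TPR-Met is murine pre-B BaF3 transfected with TPR-MET and puromycin-selected.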

A short description of series [4]: Selectivity ratio of IC50 for human NCI-H358 cells to IC50 for mouse BAF3 cells expressing TPR-MET. The class given is ADME, cell-based. In a few lines: as §2
A short description of series [5]: Antiproliferative activity against human PANC1 cells after 72 hrs by SRB or MTT assay. The conditions noted are these: PANC-1, 72 h. The class given is functional, cell-based. Put shortly:
as §1

Series [6] concerns the target T1, Hepatocyte growth factor receptor (Homo sapiens, UniProt P08581). Kind of series: Inhibition of c-Met phosphorylation at Tyrosine 1234 in HGF stimulated human U87MG cells at 10 nM after 1 hr by Western blot analysis. Type of series: cell-based. The conditions noted are these: U-87MG ATCC. Put shortly: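 U87MG cells serum-starved 24 h, pretreated with compound 1 h at 37 °C, then stimulated with HGF (100 ng/mL) for 15 min. Lysed in 1× SDS sample buffer, resolved by 10% SDS-PAGE and blotted to nitrocellulose. Probed for phospho-c-Met, phospho-ERK1/2, phospho-AKT and totals, with GAPDH as loading control. ECL detection.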
(Immunoblotting shows a protein as a band on a membrane.)

In series [7] the target is TPR/MET fusion protein (Mus musculus) (UniProt P16056+F6ZDS4). Kind of series: Inhibition of TPR-MET phosphorylation in mouse BAF3 cells at 10 nM after 1 hr by Western blot analysis. Type of series: cell-based. In a few lines:
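BaF3 stably expressing TPR-MET (puromycin-selected), grown with IL-3-conditioned medium. Treated 1 h at 37 °C, lysed in SDS sample buffer. 10% SDS-PAGE and immunoblot for phospho-c-Met, phospho-ERK1/2, phospho-AKT and totals; ECL detection.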

The target of series [8] is T1, Hepatocyte growth factor receptor. Kind of series: Inhibition of c-Met in human MKN45 cells assessed as reduction in ERK phosphorylation at Threonine 202 at 10 nM after 1 hr by Western blot analysis. The class given is cell-based. The conditions noted are these: MKN-45. In a few lines:
(§3)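 EBC-1 or MKN45 cells treated with compound 1 h at 37 °C without HGF, then lysed in 1× SDS sample buffer. Lysates run on 10% SDS-PAGE and transferred to nitrocellulose. Probed with antibodies to c-Met, phospho-c-Met, phospho-ERK1/2, phospho-AKT, AKT and GAPDH, then HRP secondary. ECL detection.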

Series [9] in a line: Selectivity ratio of IC50 for human SGC7901 cells to IC50 for mouse BAF3 cells expressing TPR-MET. The class given is ADME, cell-based. Put shortly:
(§4)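 Each cell line was seeded in 96-well plates, then exposed the next day to a range of compound concentrations for 72 h. Growth was read by SRB or MTT assay, and IC50 was fitted by a four-parameter concentration-response curve. Each concentration was run at least in triplicate, in at least 2 experiments. BaF3/TPR-Met are murine pre-B BaF3 cells transfected with TPR-MET cDNA and selected in puromycin.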

The nature of series [10]: Selectivity ratio of IC50 for human NCI-H661 cells to IC50 for human EBC1 cells. Type of series: ADME, cell-based. Put shortly: as §2
For series [11], the target named is T1, Hepatocyte growth factor receptor. Kind of series: Inhibition of c-Met phosphorylation at Tyrosine 1234 in human EBC1 cells at 10 nM after 1 hr by Western blot analysis. The class given is cell-based. In a few lines:
as §3

Series [12] addresses Receptor-type tyrosine-protein kinase FLT3 (Homo sapiens) (UniProt P36888). Kind of series: Inhibition of recombinant FLT3 (unknown origin) using poly (Glu, Tyr) 4:1 as substrate at 1000 nM incubated for 60 mins by ELISA relative to control. In a few lines:
(§5)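 Recombinant tyrosine kinases assayed on wells precoated with poly(Glu,Tyr)4:1 (20 µg/mL). ATP 10 µmol/L in HEPES pH 7.4 buffer with MgCl2, MnCl2, Na3VO4 and DTT; compound in 1% DMSO, 1% DMSO as control. Reaction 60 min at 37 °C. Phosphotyrosine detected with PY99 and HRP anti-mouse, o-phenylenediamine, A490. Inhibition % relative to control; two experiments.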

Series [13] can be described thus: Selectivity ratio of IC50 for human MDA-MB-231 cells to IC50 for mouse BAF3 cells expressing TPR-MET. Type of series: ADME, cell-based. Put shortly:
as §2

Series [14] can be described thus: Antitumor activity against human EBC1 cells xenografted in athymic nude mouse assessed as tumor growth inhibition at 12.5 mg/kg, po bid for 21 days measured twice a week during compound dosing relative to control. The class given is functional. The conditions noted are these: EBC-1, po, 504 h, read-out: TGI. Put shortly:
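Nude mice bearing s.c. tumours. Cells were first grown s.c. to 700–800 mm³, then 1.5 mm³ fragments were transplanted s.c. into the right flank. Mice were randomised at 100–200 mm³ (n=6 treated, n=12 vehicle) and dosed orally twice daily for 21 days. Caliper measurement twice weekly; TV = length×width²/2. TGI taken on the final day versus vehicle; Student's t test.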

For series [15], the target named is Platelet-derived growth factor receptor beta (Homo sapiens) (UniProt P09619). Kind of series: Inhibition of recombinant PDGFRbeta (unknown origin) using poly (Glu, Tyr) 4:1 as substrate at 1000 nM incubated for 60 mins by ELISA relative to control. Put shortly: as §5
In general terms: An ELISA detects its analyte on a solid surface through an enzyme-linked reagent.

Series [16] has as its target Vascular endothelial growth factor receptor 1 (Homo sapiens) (UniProt P17948). Kind of series: Inhibition of recombinant FLT1 (unknown origin) using poly (Glu, Tyr) 4:1 as substrate at 1000 nM incubated for 60 mins by ELISA relative to control. In a few lines: as §5
Series [17] can be described thus: Selectivity ratio of IC50 for human NCI-HCC827 cells to IC50 for mouse BAF3 cells expressing TPR-MET. The class given is ADME, cell-based. In a few lines: as §4
For series [18], the target named is T1, Hepatocyte growth factor receptor. Kind of series: Inhibition of c-Met in human MKN45 cells assessed as reduction in AKT phosphorylation at Serine 473 at 10 nM after 1 hr by Western blot analysis. Type of series: cell-based. The conditions noted are these: MKN-45. In a few lines:
as §3

1 compound from ChEMBL document CHEMBL3797175, “Discovery of 6-(difluoro(6-(4-fluorophenyl)-[1,2,4]triazolo[4,3-b][1,2,4]triazin-3-yl)methyl)quinoline as a highly potent and selective c-Met inhibitor” (Eur J Med Chem, 2016) can be followed below.

As a reminder, the pIC50 is −log10 of the IC50, conventionally taken in molar units. Broadly, the inhibition is the percentage by which the read-out fell short of the control.

pIC50: −log10 of the molar value. The source made the active and inactive calls. No cut-off for these calls is given here. Bounds are passed on as bounds.

T1 sequence (P08581 whole entry): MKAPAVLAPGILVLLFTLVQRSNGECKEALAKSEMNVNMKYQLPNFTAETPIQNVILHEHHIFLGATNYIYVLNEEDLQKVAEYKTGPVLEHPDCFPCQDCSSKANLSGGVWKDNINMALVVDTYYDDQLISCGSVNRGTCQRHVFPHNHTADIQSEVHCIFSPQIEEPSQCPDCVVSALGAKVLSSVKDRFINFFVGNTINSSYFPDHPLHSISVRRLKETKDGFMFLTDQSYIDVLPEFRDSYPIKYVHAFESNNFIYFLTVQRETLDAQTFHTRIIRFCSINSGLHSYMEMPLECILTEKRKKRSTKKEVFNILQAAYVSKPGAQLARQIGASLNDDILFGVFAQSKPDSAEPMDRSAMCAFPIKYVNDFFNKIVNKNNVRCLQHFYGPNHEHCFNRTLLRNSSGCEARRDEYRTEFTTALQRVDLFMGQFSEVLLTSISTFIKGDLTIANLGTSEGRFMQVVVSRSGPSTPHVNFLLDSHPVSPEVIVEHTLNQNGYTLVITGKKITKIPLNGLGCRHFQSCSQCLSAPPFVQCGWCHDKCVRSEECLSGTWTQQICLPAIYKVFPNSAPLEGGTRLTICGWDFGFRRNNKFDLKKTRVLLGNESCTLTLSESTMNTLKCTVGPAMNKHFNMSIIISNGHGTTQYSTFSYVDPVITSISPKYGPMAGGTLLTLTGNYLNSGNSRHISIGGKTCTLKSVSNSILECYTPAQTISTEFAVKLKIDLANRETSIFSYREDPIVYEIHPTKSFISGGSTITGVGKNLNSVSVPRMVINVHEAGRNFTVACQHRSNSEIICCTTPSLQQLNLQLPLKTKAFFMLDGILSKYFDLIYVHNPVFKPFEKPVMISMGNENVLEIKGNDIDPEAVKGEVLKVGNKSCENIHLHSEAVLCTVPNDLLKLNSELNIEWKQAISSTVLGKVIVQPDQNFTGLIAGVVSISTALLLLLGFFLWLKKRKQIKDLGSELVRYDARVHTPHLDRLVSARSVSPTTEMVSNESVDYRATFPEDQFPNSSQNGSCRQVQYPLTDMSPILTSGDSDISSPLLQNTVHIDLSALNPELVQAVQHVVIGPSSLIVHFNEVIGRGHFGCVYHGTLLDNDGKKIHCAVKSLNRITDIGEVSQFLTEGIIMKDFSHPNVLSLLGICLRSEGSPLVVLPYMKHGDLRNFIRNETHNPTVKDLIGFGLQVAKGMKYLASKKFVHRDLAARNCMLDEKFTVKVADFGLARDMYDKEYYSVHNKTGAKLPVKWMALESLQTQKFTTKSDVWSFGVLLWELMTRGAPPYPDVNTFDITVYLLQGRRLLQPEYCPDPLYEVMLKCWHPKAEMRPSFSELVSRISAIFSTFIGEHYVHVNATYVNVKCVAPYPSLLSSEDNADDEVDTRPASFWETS
Chain of Platelet-derived growth factor receptor beta (Homo sapiens) (P09619 whole entry): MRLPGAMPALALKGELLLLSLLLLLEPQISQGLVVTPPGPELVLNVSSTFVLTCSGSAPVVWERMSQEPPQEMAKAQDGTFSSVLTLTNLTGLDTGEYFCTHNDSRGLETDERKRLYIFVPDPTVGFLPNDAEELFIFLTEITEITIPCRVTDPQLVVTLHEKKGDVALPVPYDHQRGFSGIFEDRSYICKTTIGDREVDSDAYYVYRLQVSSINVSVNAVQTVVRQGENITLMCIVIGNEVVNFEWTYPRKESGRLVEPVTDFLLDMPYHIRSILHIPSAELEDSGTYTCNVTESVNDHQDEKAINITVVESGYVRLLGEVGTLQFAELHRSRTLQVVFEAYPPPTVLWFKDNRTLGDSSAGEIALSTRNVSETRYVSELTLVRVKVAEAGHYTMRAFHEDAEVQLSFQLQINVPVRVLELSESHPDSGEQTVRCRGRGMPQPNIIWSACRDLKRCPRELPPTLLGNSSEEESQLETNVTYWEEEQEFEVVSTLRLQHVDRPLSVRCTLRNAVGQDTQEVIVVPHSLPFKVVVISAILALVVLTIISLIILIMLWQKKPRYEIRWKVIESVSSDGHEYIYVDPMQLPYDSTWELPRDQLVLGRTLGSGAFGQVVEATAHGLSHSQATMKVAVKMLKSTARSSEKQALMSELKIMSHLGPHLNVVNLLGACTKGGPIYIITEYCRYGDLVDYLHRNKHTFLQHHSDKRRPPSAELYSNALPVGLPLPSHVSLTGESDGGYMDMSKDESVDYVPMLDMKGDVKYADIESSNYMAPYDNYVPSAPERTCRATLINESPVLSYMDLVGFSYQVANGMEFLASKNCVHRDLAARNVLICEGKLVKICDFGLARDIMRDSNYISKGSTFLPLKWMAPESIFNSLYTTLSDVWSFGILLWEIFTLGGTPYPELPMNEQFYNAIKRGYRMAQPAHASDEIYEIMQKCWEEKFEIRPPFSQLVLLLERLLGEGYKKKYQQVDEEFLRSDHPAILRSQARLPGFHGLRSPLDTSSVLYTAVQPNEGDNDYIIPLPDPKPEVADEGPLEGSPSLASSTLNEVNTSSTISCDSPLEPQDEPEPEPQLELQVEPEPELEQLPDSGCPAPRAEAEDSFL
Chain of Tyrosine-protein kinase Mer (Q12866 whole entry): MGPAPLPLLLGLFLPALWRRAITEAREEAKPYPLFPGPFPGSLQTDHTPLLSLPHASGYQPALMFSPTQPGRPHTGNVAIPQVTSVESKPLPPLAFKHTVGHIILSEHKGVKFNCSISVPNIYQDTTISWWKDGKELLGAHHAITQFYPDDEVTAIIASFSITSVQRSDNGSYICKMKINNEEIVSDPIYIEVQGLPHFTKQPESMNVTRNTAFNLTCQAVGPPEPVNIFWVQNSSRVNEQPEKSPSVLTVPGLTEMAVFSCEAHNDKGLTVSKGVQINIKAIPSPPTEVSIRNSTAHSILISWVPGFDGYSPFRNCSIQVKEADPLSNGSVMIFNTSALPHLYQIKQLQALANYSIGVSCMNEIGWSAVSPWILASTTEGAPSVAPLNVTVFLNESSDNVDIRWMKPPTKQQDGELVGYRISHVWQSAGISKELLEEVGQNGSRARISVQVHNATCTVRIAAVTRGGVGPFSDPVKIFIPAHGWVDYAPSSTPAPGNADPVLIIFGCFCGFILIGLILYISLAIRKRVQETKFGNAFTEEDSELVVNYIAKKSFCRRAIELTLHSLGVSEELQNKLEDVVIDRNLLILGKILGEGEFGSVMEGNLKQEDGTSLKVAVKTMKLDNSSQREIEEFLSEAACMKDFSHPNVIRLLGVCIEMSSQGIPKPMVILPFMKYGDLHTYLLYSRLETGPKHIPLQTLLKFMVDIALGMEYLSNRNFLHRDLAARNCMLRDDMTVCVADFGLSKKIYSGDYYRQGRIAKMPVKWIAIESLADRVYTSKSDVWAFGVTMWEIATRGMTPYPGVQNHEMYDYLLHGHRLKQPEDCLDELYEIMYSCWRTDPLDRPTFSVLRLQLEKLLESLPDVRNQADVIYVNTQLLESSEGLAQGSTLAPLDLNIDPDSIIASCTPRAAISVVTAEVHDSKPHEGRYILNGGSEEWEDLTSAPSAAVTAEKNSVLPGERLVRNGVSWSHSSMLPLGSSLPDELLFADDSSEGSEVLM
Chain of Vascular endothelial growth factor receptor 1 (Homo sapiens) (P17948 whole entry): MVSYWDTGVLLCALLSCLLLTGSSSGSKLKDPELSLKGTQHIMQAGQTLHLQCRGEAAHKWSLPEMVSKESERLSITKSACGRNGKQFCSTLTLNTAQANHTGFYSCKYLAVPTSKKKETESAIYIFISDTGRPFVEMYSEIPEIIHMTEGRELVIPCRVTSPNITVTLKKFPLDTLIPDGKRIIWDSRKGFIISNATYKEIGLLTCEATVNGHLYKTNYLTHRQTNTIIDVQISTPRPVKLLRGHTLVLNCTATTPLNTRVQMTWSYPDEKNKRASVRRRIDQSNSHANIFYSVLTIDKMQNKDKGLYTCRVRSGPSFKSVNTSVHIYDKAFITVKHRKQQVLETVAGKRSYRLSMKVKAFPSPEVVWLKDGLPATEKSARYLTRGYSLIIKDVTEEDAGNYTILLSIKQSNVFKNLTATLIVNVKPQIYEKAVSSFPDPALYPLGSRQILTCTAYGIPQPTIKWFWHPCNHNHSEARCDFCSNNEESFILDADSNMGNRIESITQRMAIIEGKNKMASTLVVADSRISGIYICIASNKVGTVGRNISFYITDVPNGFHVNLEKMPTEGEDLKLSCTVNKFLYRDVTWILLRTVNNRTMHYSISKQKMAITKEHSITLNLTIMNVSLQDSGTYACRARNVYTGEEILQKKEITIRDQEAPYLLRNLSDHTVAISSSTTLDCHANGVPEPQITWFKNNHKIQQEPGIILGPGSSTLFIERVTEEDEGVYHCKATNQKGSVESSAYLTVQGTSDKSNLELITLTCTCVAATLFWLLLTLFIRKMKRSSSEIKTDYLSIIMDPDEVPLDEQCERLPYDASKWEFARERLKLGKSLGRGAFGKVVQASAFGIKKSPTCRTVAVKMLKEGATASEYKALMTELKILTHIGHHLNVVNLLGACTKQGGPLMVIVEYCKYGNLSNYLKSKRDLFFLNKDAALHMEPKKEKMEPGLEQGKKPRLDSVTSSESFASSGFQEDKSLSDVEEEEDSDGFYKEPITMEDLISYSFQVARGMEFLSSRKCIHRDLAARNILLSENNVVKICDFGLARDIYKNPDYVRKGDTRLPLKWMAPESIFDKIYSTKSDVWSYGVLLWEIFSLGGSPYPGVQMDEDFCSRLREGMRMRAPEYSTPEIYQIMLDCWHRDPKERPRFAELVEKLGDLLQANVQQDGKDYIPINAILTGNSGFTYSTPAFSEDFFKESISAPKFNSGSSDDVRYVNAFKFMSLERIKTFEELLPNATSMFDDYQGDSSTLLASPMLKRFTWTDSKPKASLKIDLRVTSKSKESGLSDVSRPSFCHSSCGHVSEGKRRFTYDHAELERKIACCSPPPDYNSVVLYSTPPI

On to `Fc1ccc(-c2cnc3nnc(C(F)(F)c4ccc5ncccc5c4)n3n2)cc1`, for which the pIC50 is below 6.00 in [1], below 5.00 with NCI-H460, below 5.00 with NCI-H1299 and below 5.00 in series [5]. Besides, the “Ratio IC50” value in [2] is 10000; in series [3], 10000; in [4], 10000; in [9] it was above 10000; in [10], 10000; in series [13], above 10000. The “Ratio IC50” value in [17] stood at 10000. In addition, the inhibition entry in [6], in [7], in series [8], in series [11] and in series [18] was “Active” throughout. Further, the inhibition in series [12] came out at 12.3%; in series [15], 19.6%; in series [16], 11.5%. In addition, in [14], the inhibition in vivo at 12.5 mg/kg stood at 75.6%.
